{"source": "the RNAGym collection of RNA variant scans (doi:10.1101/gad.245936.114)", "parents": {"B1": {"name": "tRNA (parent)", "chain": "CUCUCGGUAGCCAAGUUGGUUUAAGGCGCAAGACUUUAAUUUAUCACUACGAAAUCUUGAGAUCGGGCGUUCGACUCGCCCCCGGGAGAUUUUUUCCUCGAGCAA"}}, "note": "Variants at the floor of the assay were thinned out.", "data": [{"variants_of": "B1", "assay": "nonsense suppression (GFP-seq) (ratio to wild type); higher = more function; SUP4oc tRNA, yeast GFP reporter sort-seq", "procedure,_shortened": "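To measure nonsense suppression, tRNA variants from a library carrying ~3% random mutations were integrated into the yeast genome alongside RFP and a GFP ochre reporter under galactose control. Growth took place in raffinose/galactose medium supplemented with 80 mg/L adenine, followed by sorting into GFP/RFP bins and Illumina sequencing of each bin (phred ≥30). For each variant with ≥100 reads and ≥30 cells, the bin median GFP/RFP values were weighted by its estimated cell share per bin and referenced to the unmutated parent tRNA.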", "values": [{"variant": "U2C U16G", "nonsense suppression": 0.168}, {"variant": "U4A A9U", "nonsense suppression": 0.2}, {"variant": "U2G G10C G15U C29U A31U", "nonsense suppression": "≤ 0.026"}, {"variant": "U4A U17G G69A G78U", "nonsense suppression": "≤ 0.026"}, {"variant": "C3U U21G G85C", "nonsense suppression": 0.417}, {"variant": "U4C A9G G15A A30U", "nonsense suppression": 0.0449}, {"variant": "U2G A14C G84C", "nonsense suppression": "≤ 0.026"}, {"variant": "U4A C11A A14U", "nonsense suppression": "≤ 0.026"}, {"variant": "C3U G61A", "nonsense suppression": 0.198}, {"variant": "C3U G61C", "nonsense suppression": 0.164}, {"variant": "U2G U16G U22G A23U", "nonsense suppression": "≤ 0.026"}, {"variant": "C3U A13U C34G", "nonsense suppression": "≤ 0.026"}, {"variant": "C3U G78A", "nonsense suppression": 0.0608}, {"variant": "U4A U21A G66U", "nonsense suppression": "≤ 0.026"}, {"variant": "U2C C80A", "nonsense suppression": "≤ 0.026"}, {"variant": "U2G U8A C12A A30G G59U G88C", "nonsense suppression": "≤ 0.026"}, {"variant": "C3U U57C G69A G73A G85A", "nonsense suppression": "≤ 0.026"}, {"variant": "C3A A33U", "nonsense suppression": "≤ 0.026"}, {"variant": "C3U U76C", "nonsense suppression": 0.17}, {"variant": "C3U U76A", "nonsense suppression": 0.0398}, {"variant": "U2C U21C", "nonsense suppression": 0.203}, {"variant": "C3U U58C", "nonsense suppression": 0.202}, {"variant": "U4A U21G C79U", "nonsense suppression": "≤ 0.026"}, {"variant": "C3U U4C A9C", "nonsense suppression": 1.11}, {"variant": "U2G A13U", "nonsense suppression": 0.0638}, {"variant": "C3G U4C", "nonsense suppression": 0.399}, {"variant": "C3G U4G", "nonsense suppression": 0.0277}, {"variant": "U4A U22G", "nonsense suppression": 0.155}, {"variant": "U4C A24C", "nonsense suppression": 1.06}, {"variant": "U4C A24G", "nonsense suppression": 0.31}, {"variant": "U4C A24U", "nonsense suppression": 0.84}, {"variant": "C3A U20A G28A", "nonsense suppression": "≤ 0.026"}, {"variant": "C3A C72A", "nonsense suppression": "≤ 0.026"}, {"variant": "U2C G26U U76A", "nonsense suppression": "≤ 0.026"}, {"variant": "C3G U8G U21C C34U", "nonsense suppression": "≤ 0.026"}, {"variant": "C3A C34A U58A", "nonsense suppression": "≤ 0.026"}, {"variant": "U2C C56U", "nonsense suppression": "≤ 0.026"}, {"variant": "U2C C56G", "nonsense suppression": "≤ 0.026"}, {"variant": "U2C C56A", "nonsense suppression": "≤ 0.026"}, {"variant": "U4A C79U", "nonsense suppression": 0.0353}, {"variant": "C3A G78A", "nonsense suppression": 0.0776}, {"variant": "C3G A9G G59U", "nonsense suppression": "≤ 0.026"}, {"variant": "U4A C83G G88C", "nonsense suppression": "≤ 0.026"}, {"variant": "U4C A87C", "nonsense suppression": 0.197}, {"variant": "U4C A87G", "nonsense suppression": 1.1}, {"variant": "C3U G66C", "nonsense suppression": 0.0288}, {"variant": "U4C A31G G65A", "nonsense suppression": "≤ 0.026"}, {"variant": "U2G A74C", "nonsense suppression": "≤ 0.026"}, {"variant": "C3U C68U", "nonsense suppression": 0.201}, {"variant": "C3G C29G A54U", "nonsense suppression": "≤ 0.026"}, {"variant": "C3A G28U G65C", "nonsense suppression": "≤ 0.026"}, {"variant": "U4C A31U U57G G88U", "nonsense suppression": "≤ 0.026"}, {"variant": "C3U U22A", "nonsense suppression": 0.169}, {"variant": "C3U U22C", "nonsense suppression": 0.304}, {"variant": "U2G A87U", "nonsense suppression": 0.655}, {"variant": "C3U U4C C5G G7U U8A A9G G10C C12A U17A U57A", "nonsense suppression": "≤ 0.026"}, {"variant": "U4A A60U", "nonsense suppression": 0.52}, {"variant": "U4A C77U", "nonsense suppression": 0.0506}, {"variant": "U4C A9G U22G", "nonsense suppression": 0.202}, {"variant": "U2G G19U A31U C83A G84A", "nonsense suppression": "≤ 0.026"}, {"variant": "C3G U20C", "nonsense suppression": 0.0788}, {"variant": "C3G A74G", "nonsense suppression": "≤ 0.026"}, {"variant": "C3G G7C U55A", "nonsense suppression": "≤ 0.026"}, {"variant": "C3A U70G", "nonsense suppression": "≤ 0.026"}, {"variant": "U4C G61C", "nonsense suppression": 0.86}, {"variant": "U4C G61A", "nonsense suppression": 1.25}, {"variant": "U4C G61U", "nonsense suppression": 1.02}, {"variant": "C3G A30G U58A", "nonsense suppression": "≤ 0.026"}, {"variant": "C3G A13U", "nonsense suppression": 0.0541}, {"variant": "C3A U35C", "nonsense suppression": "≤ 0.026"}, {"variant": "C3A U35G", "nonsense suppression": "≤ 0.026"}, {"variant": "C3A U35A", "nonsense suppression": "≤ 0.026"}, {"variant": "U4C C11A A33G A74U", "nonsense suppression": "≤ 0.026"}, {"variant": "C3A G66C", "nonsense suppression": "≤ 0.026"}, {"variant": "C3A A13C", "nonsense suppression": 0.0261}, {"variant": "C3A A13U", "nonsense suppression": 0.0379}, {"variant": "U4A A9G G73U C77G G86U", "nonsense suppression": "≤ 0.026"}, {"variant": "U4A C5G G59A", "nonsense suppression": "≤ 0.026"}, {"variant": "U4C A13G", "nonsense suppression": 0.774}, {"variant": "U4C A13U", "nonsense suppression": 1.12}, {"variant": "U4C A13C", "nonsense suppression": 1.05}, {"variant": "U4C C27U G61A", "nonsense suppression": 0.205}, {"variant": "C3U C5U", "nonsense suppression": 0.158}, {"variant": "U2C A60C C75U", "nonsense suppression": "≤ 0.026"}, {"variant": "U4C G85A", "nonsense suppression": 0.625}, {"variant": "C3G U16G G66A", "nonsense suppression": "≤ 0.026"}, {"variant": "C3U A9G", "nonsense suppression": 0.195}, {"variant": "C3U A30G C34U", "nonsense suppression": "≤ 0.026"}, {"variant": "C3A C29U A87G", "nonsense suppression": "≤ 0.026"}, {"variant": "U4C C68U U76C", "nonsense suppression": 1.13}, {"variant": "U4A G61U", "nonsense suppression": 0.194}, {"variant": "C3A G15U G25A", "nonsense suppression": "≤ 0.026"}, {"variant": "C3U G26C G28A", "nonsense suppression": "≤ 0.026"}, {"variant": "U4C G73A", "nonsense suppression": 1.04}, {"variant": "C3G G78A", "nonsense suppression": "≤ 0.026"}, {"variant": "U2C C5A", "nonsense suppression": "≤ 0.026"}, {"variant": "U2C C5G", "nonsense suppression": "≤ 0.026"}, {"variant": "C3G G84U", "nonsense suppression": "≤ 0.026"}, {"variant": "C3G C77A C83A", "nonsense suppression": "≤ 0.026"}, {"variant": "U4C G7U", "nonsense suppression": 0.202}, {"variant": "U2C U20C", "nonsense suppression": 0.0975}, {"variant": "U2G A33C A60U G73C", "nonsense suppression": "≤ 0.026"}, {"variant": "U4C A30U", "nonsense suppression": 0.0792}, {"variant": "C3U U63A", "nonsense suppression": 0.12}, {"variant": "U4A U20C C83A", "nonsense suppression": "≤ 0.026"}, {"variant": "C3A U4C", "nonsense suppression": 0.191}, {"variant": "U4A", "nonsense suppression": 0.693}, {"variant": "U4C", "nonsense suppression": 0.585}, {"variant": "C3G G65C C79U", "nonsense suppression": "≤ 0.026"}, {"variant": "U4C A13G C83U", "nonsense suppression": 0.334}, {"variant": "U4C G78A", "nonsense suppression": 0.978}, {"variant": "U4C G78U", "nonsense suppression": 1.12}, {"variant": "U4C G78C", "nonsense suppression": 1.06}, {"variant": "C3U G10A", "nonsense suppression": 0.0262}, {"variant": "U2C U17A", "nonsense suppression": 0.0435}, {"variant": "C3U G32A G67U G69C", "nonsense suppression": "≤ 0.026"}, {"variant": "U2C A60U", "nonsense suppression": 0.194}, {"variant": "U2C A60C", "nonsense suppression": 0.0359}, {"variant": "U2C C27A C82U", "nonsense suppression": "≤ 0.026"}, {"variant": "C3A A89G", "nonsense suppression": "≤ 0.026"}, {"variant": "C3U C12U C82G", "nonsense suppression": "≤ 0.026"}, {"variant": "C3U A14G C80G", "nonsense suppression": "≤ 0.026"}, {"variant": "C3U U20G G85A", "nonsense suppression": 0.214}, {"variant": "C3U A13G C34G", "nonsense suppression": 0.439}, {"variant": "U4A A24U", "nonsense suppression": 0.0458}, {"variant": "U2C G28U", "nonsense suppression": "≤ 0.026"}, {"variant": "C3U G86A", "nonsense suppression": 1.07}, {"variant": "C3A U20G G28U U57C G61C A74U G78C C79A", "nonsense suppression": "≤ 0.026"}, {"variant": "C3U A33U", "nonsense suppression": 0.027}, {"variant": "U2C A31G C72U", "nonsense suppression": "≤ 0.026"}, {"variant": "U2C U4C A13G", "nonsense suppression": 0.205}, {"variant": "U4C A14U", "nonsense suppression": 0.0343}, {"variant": "U2G G10A C11G U20G A33G", "nonsense suppression": "≤ 0.026"}, {"variant": "C3G C77A", "nonsense suppression": "≤ 0.026"}, {"variant": "C3G G15C U58G G88C", "nonsense suppression": 0.344}, {"variant": "U2C G61U", "nonsense suppression": 0.122}, {"variant": "U2C G61C", "nonsense suppression": 0.0279}, {"variant": "U4A U63A", "nonsense suppression": 0.155}, {"variant": "C3G U20G G69A U70C", "nonsense suppression": "≤ 0.026"}, {"variant": "U4C G26U C34G U35A C82A", "nonsense suppression": "≤ 0.026"}, {"variant": "U4C G6U G28A", "nonsense suppression": 0.427}, {"variant": "C3A U57A C80U A89U", "nonsense suppression": "≤ 0.026"}, {"variant": "U2C G32A A54G", "nonsense suppression": "≤ 0.026"}, {"variant": "C3A G86C", "nonsense suppression": "≤ 0.026"}, {"variant": "C3G C56G", "nonsense suppression": "≤ 0.026"}, {"variant": "C3U C77G", "nonsense suppression": 0.0323}, {"variant": "U4A G19A A31U A62G", "nonsense suppression": "≤ 0.026"}, {"variant": "U2C C79G", "nonsense suppression": "≤ 0.026"}, {"variant": "C3A U22C G26U C80A", "nonsense suppression": "≤ 0.026"}, {"variant": "U4C C12G C64G G66C", "nonsense suppression": "≤ 0.026"}, {"variant": "U2G A23U", "nonsense suppression": "≤ 0.026"}, {"variant": "U2G G85U", "nonsense suppression": 0.0411}, {"variant": "U2G G85A", "nonsense suppression": "≤ 0.026"}, {"variant": "C3U A13C", "nonsense suppression": 0.184}, {"variant": "C3U A13U", "nonsense suppression": 0.194}, {"variant": "C3U C29G C83G G88C", "nonsense suppression": 0.993}, {"variant": "C3G U55C", "nonsense suppression": 0.152}, {"variant": "U4C G6U", "nonsense suppression": 0.959}, {"variant": "U4A G67C C68U", "nonsense suppression": "≤ 0.026"}, {"variant": "U2C C12G A24C A62U C79A", "nonsense suppression": "≤ 0.026"}, {"variant": "U2C A24C", "nonsense suppression": 0.0326}, {"variant": "U4C G59A", "nonsense suppression": "≤ 0.026"}, {"variant": "C3G G7A C56G C79G", "nonsense suppression": 0.783}, {"variant": "C3G A24C A31C", "nonsense suppression": "≤ 0.026"}, {"variant": "U2C G88A", "nonsense suppression": "≤ 0.026"}, {"variant": "C3U A60U", "nonsense suppression": 0.55}, {"variant": "U2G C83G", "nonsense suppression": "≤ 0.026"}]}]}
